Experimental data taken from ChEMBL document CHEMBL1817567, “Design of benzimidazole- and benzoxazole-2-thione derivatives as inhibitors of bacterial hyaluronan lyase” (Eur J Med Chem, 2011).
In brackets after ≈: the same amount, converted by molar mass. Activity calls are given as the source filed them. The rule behind the calls is not given here.

Experiments:
[1] = target: T1, Hyaluronidase (Bos taurus) (UniProt Q8SQG8+Q5E985); assay: Inhibition of bovine testes hyaluronidase at 4200 uM after 30 mins at pH 5 by turbidimetric analysis; format: protein assay
[2] = target: T1, Hyaluronidase (Bos taurus); assay: Inhibition of bovine testes hyaluronidase at 190 uM after 30 mins at pH 5 by turbidimetric analysis; format: protein assay
[3] = Aqueous solubility of the compound in water; format: physicochemical
Method in brief: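 Turbidity at 600 nm of test compound in DMSO added to citrate–phosphate buffer (pH 5 and pH 7.4), water and BSA (0.2 mg/ml stock), at various concentrations, read against a water reference. Enzyme testing used only concentrations showing no turbidity.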

[4] = target: T1, Hyaluronidase (Bos taurus); assay: Inhibition of bovine testes hyaluronidase at 150 uM after 30 mins at pH 5 by turbidimetric analysis; format: protein assay
[5] = target: T1, Hyaluronidase (Bos taurus); assay: Inhibition of bovine testes hyaluronidase at 170 uM after 30 mins at pH 5 by turbidimetric analysis; format: protein assay
[6] = target: T1, Hyaluronidase (Bos taurus); assay: Inhibition of bovine testes hyaluronidase at 180 uM after 30 mins at pH 5 by turbidimetric analysis; format: protein assay
[7] = target: T1, Hyaluronidase (Bos taurus); assay: Inhibition of bovine testes hyaluronidase at 200 uM after 30 mins at pH 5 by turbidimetric analysis; format: protein assay
[8] = target: T1, Hyaluronidase (Bos taurus); assay: Inhibition of bovine testes hyaluronidase at 80 uM after 30 mins at pH 5 by turbidimetric analysis; format: protein assay
[9] = target: T1, Hyaluronidase (Bos taurus); assay: Inhibition of bovine testes hyaluronidase at 3800 uM after 30 mins at pH 5 by turbidimetric analysis; format: protein assay
[10] = target: T1, Hyaluronidase (Bos taurus); assay: Inhibition of bovine testes hyaluronidase at 380 uM after 30 mins at pH 5 by turbidimetric analysis; format: protein assay
[11] = Inhibition of Streptococcus agalactiae 4755 hyaluronidase at pH 7.4 after 3 hrs by turbidimetric analysis
Method in brief: (§1)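 Same turbidimetric hyaluronan-lyase assay at pH 7.4 (citrate–phosphate/NaCl): SagHyal4755 2.9 ng, hyaluronan (2 mg/ml stock), BSA, 3.8% DMSO final, 3 h at 37 °C. CTAB (2.5%, in 0.5 M NaOH) precipitation, 20 min at 25 °C, A600. Activity scaled between no-inhibitor and no-enzyme samples.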

[12] = test system: Streptococcus agalactiae; assay: Inhibition of Streptococcus agalactiae 4755 hyaluronidase at 380 uM after 30 mins at pH 5.0 by turbidimetric analysis
Method in brief: (§2)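 SagHyal4755 (2.9 ng) with BSA and hyaluronan (2 mg/ml stock) in citrate–phosphate/NaCl buffer pH 5.0, 3.8% DMSO final, 30 min at 37 °C. Stopped by alkaline 2.5% CTAB, then 20 min at 25 °C. Residual-substrate turbidity read at 600 nm; no-inhibitor sample = 100%, no-enzyme sample = 0% activity. Enzyme-free compound controls were run.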

[13] = target: T1, Hyaluronidase (Bos taurus); assay: Inhibition of bovine testes hyaluronidase at 2000 uM after 30 mins at pH 5 by turbidimetric analysis; format: protein assay
[14] = target: T1, Hyaluronidase (Bos taurus); assay: Inhibition of bovine testes hyaluronidase at 100 uM after 30 mins at pH 5 by turbidimetric analysis; format: protein assay
[15] = target: T1, Hyaluronidase (Bos taurus); assay: Inhibition of bovine testes hyaluronidase at 49 uM after 30 mins at pH 5 by turbidimetric analysis; format: protein assay
[16] = target: T1, Hyaluronidase (Bos taurus); assay: Inhibition of bovine testes hyaluronidase at 400 uM after 30 mins at pH 5 by turbidimetric analysis; format: protein assay
[17] = target: T1, Hyaluronidase (Bos taurus); assay: Inhibition of bovine testes hyaluronidase at 460 uM after 30 mins at pH 5 by turbidimetric analysis; format: protein assay
[18] = target: T1, Hyaluronidase (Bos taurus); assay: Inhibition of bovine testes hyaluronidase at 63 uM after 30 mins at pH 5 by turbidimetric analysis; format: protein assay
[19] = target: T1, Hyaluronidase (Bos taurus); assay: Inhibition of bovine testes hyaluronidase at 130 uM after 30 mins at pH 5 by turbidimetric analysis; format: protein assay
[20] = test system: Streptococcus agalactiae; assay: Inhibition of Streptococcus agalactiae 4755 hyaluronidase at 49 uM after 30 mins at pH 5.0 by turbidimetric analysis; method in brief: as §2
[21] = test system: Streptococcus agalactiae; assay: Inhibition of Streptococcus agalactiae 4755 hyaluronidase at 200 uM after 30 mins at pH 5.0 by turbidimetric analysis; method in brief: as §2
[22] = test system: Streptococcus agalactiae; assay: Inhibition of Streptococcus agalactiae 4755 hyaluronidase at 200 uM after 3 hrs at pH 7.4 by turbidimetric analysis; method in brief: as §1
[23] = test system: Streptococcus agalactiae; assay: Inhibition of Streptococcus agalactiae 4755 hyaluronidase at 100 uM after 30 mins at pH 5.0 by turbidimetric analysis; method in brief: as §2
[24] = test system: Streptococcus agalactiae; assay: Inhibition of Streptococcus agalactiae 4755 hyaluronidase at 400 uM after 30 mins at pH 5.0 by turbidimetric analysis; method in brief: as §2

| inhibition [1] | inhibition [2] | solubility [3] | inhibition [4] | inhibition [5] | inhibition [6] | inhibition [7] | inhibition [8] | inhibition [9] | inhibition [10] | IC50 [11] | inhibition [13] | inhibition [14] | inhibition [15] | inhibition [16] | inhibition [17] | inhibition [18] | inhibition [19] | inhibition [21] | Structure (SMILES) | other results |
| --- | --- | --- | --- | --- | --- | --- | --- | --- | --- | --- | --- | --- | --- | --- | --- | --- | --- | --- | --- | --- |
| inactive | inactive | 380 µM (≈ 83.7 µg/mL) | inactive | inactive | inactive | inactive | inactive | inactive | inactive | 19 µM | inactive | inactive | inactive | inactive | inactive | inactive | inactive | – | CCn1c(=S)n(C(C)=O)c2ccccc21 | inhibition [12]: 10% |
| inactive | inactive | 49 µM (≈ 14.2 µg/mL) | inactive | inactive | inactive | inactive | inactive | inactive | inactive | 12 µM | inactive | inactive | inactive | inactive | inactive | inactive | inactive | – | CCCCCC(=O)n1c(=S)n(C(C)=O)c2ccccc21 | inhibition [20]: 50% |
| inactive | inactive | 200 µM (≈ 68.3 µg/mL) | inactive | inactive | inactive | inactive | inactive | inactive | inactive | 21 µM | inactive | inactive | inactive | inactive | inactive | inactive | inactive | 56% | COC(=O)c1ccc2oc(=S)n(C(=O)CCc3ccccc3)c2c1 | – |
| inactive | inactive | 200 µM (≈ 43.6 µg/mL) | inactive | inactive | inactive | inactive | inactive | inactive | inactive | – | inactive | inactive | inactive | inactive | inactive | inactive | inactive | inactive | CC(=O)n1c(=O)n(C(C)=O)c2ccccc21 | inhibition [22]: 10% |
| inactive | inactive | 100 µM (≈ 29.7 µg/mL) | inactive | inactive | inactive | inactive | inactive | inactive | inactive | 19 µM | inactive | inactive | inactive | inactive | inactive | inactive | inactive | – | O=C(CCCc1ccccc1)n1c(=S)oc2ccccc21 | inhibition [23]: 47% |
| inactive | inactive | 400 µM (≈ 116 µg/mL) | inactive | inactive | inactive | inactive | inactive | inactive | inactive | 70 µM | inactive | inactive | inactive | inactive | inactive | inactive | inactive | – | O=C(c1cccc(Cl)c1)n1c(=S)[nH]c2ccccc21 | inhibition [24]: 16% |
